ChEMBL document CHEMBL3097999, “Synthesis and biological evaluation of novel substituted 1,3,4-thiadiazole and 2,6-di aryl substituted imidazo [2,1-b] [1,3,4] thiadiazole derivatives” (2014)

Key:
Type in all cases: functional
Settings in all cases: read-out: DIZ
[1] = tested on: Chrysosporium keratinophilum; experiment: Antimicrobial activity against Chrysosporium keratinophilum at 0.5 mg/ml by well plate method
In short: (§1)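 Fungal well-plate diffusion against Candida albicans, Aspergillus flavus and Chrysosporium keratinophilum. Compounds in DMSO at 1 and 0.5 mg/mL, with fluconazole as the reference drug. Activity scored as the zone of inhibition.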

Escherichia coli [2] = experiment: Antimicrobial activity against Escherichia coli at 0.5 mg/ml by well plate method
In short: (§2)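 Agar well-plate diffusion against E. coli, B. subtilis and P. aeruginosa. Test compounds dissolved in DMSO at 1 and 0.5 mg/mL and placed in wells. Streptomycin was the reference drug. Read-out is the zone of inhibition.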

Pseudomonas aeruginosa [3] = experiment: Antimicrobial activity against Pseudomonas aeruginosa at 0.5 mg/ml by well plate method; in short: as §2
Candida albicans [4] = experiment: Antimicrobial activity against Candida albicans at 0.5 mg/ml by well plate method; in short: as §1
Escherichia coli [5] = experiment: Antimicrobial activity against Escherichia coli at 1 mg/ml by well plate method; in short: as §2
Bacillus subtilis [6] = experiment: Antimicrobial activity against Bacillus subtilis at 0.5 mg/ml by well plate method; in short: as §2
[7] = tested on: Chrysosporium keratinophilum; experiment: Antimicrobial activity against Chrysosporium keratinophilum at 1 mg/ml by well plate method; in short: as §1
Aspergillus flavus [8] = experiment: Antimicrobial activity against Aspergillus flavus at 1 mg/ml by well plate method; in short: as §1
Candida albicans [9] = experiment: Antimicrobial activity against Candida albicans at 1 mg/ml by well plate method; in short: as §1
Bacillus subtilis [10] = experiment: Antimicrobial activity against Bacillus subtilis at 1 mg/ml by well plate method; in short: as §2
Pseudomonas aeruginosa [11] = experiment: Antimicrobial activity against Pseudomonas aeruginosa at 1 mg/ml by well plate method; in short: as §2
Aspergillus flavus [12] = experiment: Antimicrobial activity against Aspergillus flavus at 0.5 mg/ml by well plate method; in short: as §1

SMILES	zone of inhibition at 500 µg/mL [1] [mm]	zone of inhibition at 500 µg/mL (Escherichia coli [2]) [mm]	zone of inhibition at 500 µg/mL (Pseudomonas aeruginosa [3]) [mm]	zone of inhibition at 500 µg/mL (Candida albicans [4]) [mm]	zone of inhibition at 1000 µg/mL (Escherichia coli [5]) [mm]	zone of inhibition at 500 µg/mL (Bacillus subtilis [6]) [mm]	zone of inhibition at 1000 µg/mL [7] [mm]	zone of inhibition at 1000 µg/mL (Aspergillus flavus [8]) [mm]	zone of inhibition at 1000 µg/mL (Candida albicans [9]) [mm]	zone of inhibition at 1000 µg/mL (Bacillus subtilis [10]) [mm]	zone of inhibition at 1000 µg/mL (Pseudomonas aeruginosa [11]) [mm]	zone of inhibition at 500 µg/mL (Aspergillus flavus [12]) [mm]
CN1CCN(c2ccc(-c3nnc(NC(=O)C(C)(C)C)s3)cc2[N+](=O)[O-])CC1	2	3	2	2	5	3	4	3	4	4	3	–
CCCCNc1ccc(-c2nn3cc(-c4ccc(OC)cc4)nc3s2)cc1[N+](=O)[O-]	1	3	5	2	5	4	3	2	3	6	7	–
CN[C@@H]1[C@H](O[C@H]2[C@H](O[C@H]3[C@H](O)[C@@H](O)[C@H](N=C(N)N)[C@@H](O)[C@@H]3N=C(N)N)O[C@@H](C)[C@]2(O)C=O)O[C@@H](CO)[C@H](O)[C@H]1O [STREPTOMYCIN]	–	17	15	–	19	19	–	–	–	22	19	–
COc1ccc(-c2cn3nc(-c4ccc(NCC5CCCO5)c([N+](=O)[O-])c4)sc3n2)cc1 (stereo unspecified)	6	10	9	5	13	8	8	9	7	10	13	6
OC(Cn1cncn1)(Cn1cncn1)c1ccc(F)cc1F [FLUCONAZOLE]	15	–	–	20	–	–	17	13	22	–	–	10
COc1ccc(-c2cn3nc(-c4ccc(N5CCCC5)c([N+](=O)[O-])c4)sc3n2)cc1	4	5	4	5	8	7	6	7	7	9	6	5
COc1ccc(-c2cn3nc(-c4ccc(NCc5ccc(F)cc5F)c([N+](=O)[O-])c4)sc3n2)cc1	6	1	2	3	3	2	8	6	5	4	4	3
CC(C)(C)C(=O)Nc1nnc(-c2ccc(NCc3ccc(F)cc3F)c([N+](=O)[O-])c2)s1	5	3	2	3	5	2	7	6	5	4	4	4
CC(C)(C)C(=O)Nc1nnc(-c2ccc(N3CCC(c4ccc(C(F)(F)F)cc4)CC3)c([N+](=O)[O-])c2)s1	5	5	6	4	8	5	7	8	7	7	7	5
CC(C)(C)C(=O)Nc1nnc(-c2ccc(N3CCCC3)c([N+](=O)[O-])c2)s1	3	3	4	5	5	1	5	6	6	3	6	4
COc1ccc(-c2cn3nc(-c4ccc(NC5CCCCC5)c([N+](=O)[O-])c4)sc3n2)cc1	5	9	7	7	11	7	7	8	9	10	9	6
CC(C)(C)C(=O)Nc1nnc(-c2ccc(NC3CCCCC3)c([N+](=O)[O-])c2)s1	4	8	7	7	10	6	6	7	9	8	9	5
COc1ccc(-c2cn3nc(-c4ccc(N5CCN(C)CC5)c([N+](=O)[O-])c4)sc3n2)cc1	–	4	3	–	6	3	–	–	–	5	5	–
COc1ccc(-c2cn3nc(-c4ccc(N(C)C)c([N+](=O)[O-])c4)sc3n2)cc1	2	3	4	3	4	2	4	4	5	3	6	2
CC(C)(C)C(=O)Nc1nnc(-c2ccc(Nc3ccc(F)cc3)c([N+](=O)[O-])c2)s1	4	5	4	2	7	3	5	3	4	5	6	2
CCN(CC)c1ccc(-c2nn3cc(-c4ccc(OC)cc4)nc3s2)cc1[N+](=O)[O-]	3	4	1	5	6	3	5	5	6	5	3	3
CC(C)(C)C(=O)Nc1nnc(-c2ccc(N3CCOCC3)c([N+](=O)[O-])c2)s1	2	10	10	3	12	9	4	5	5	11	13	2
CC(C)(C)C(=O)Nc1nnc(-c2ccc(NC3CCCC3)c([N+](=O)[O-])c2)s1	2	4	2	2	6	3	4	4	5	4	3	2
